High-throughput results: PubChem BioAssay, several laboratories
Most compounds without a hit are left out; they make up all but 1.9% or so of the library.
Jurkat tox 60K: cytotoxicity toward Jurkat cells; Jurkat E6.1 viability, ATP luminescence, 48 h; inhibition, % at 4 µM; actives 1.2% (n = 56,000); AID 463;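 active = inhibition above the mean inhibition of all tested compounds plus 3 SD, cut at about 28% in these data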
HEK293 NFkB inh: lowers PMA/ionomycin-induced NF-kB signal in HEK293 cells; HEK-293 NF-kB luciferase reporter, luminescence; inhibition, % at 3 µM; actives 0.21% (n = 62,000); AID 465;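 active = inhibition above the mean of all tested compounds plus 3 SD, cut at about 40% in these data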;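 also: 0% = stimulated DMSO wells and 100% = 10 µM reference inhibitor 5653914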
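System: NF-kB luciferase reporter HEK-293 cells | Replication: Single test | Control set: DMSO vs reference inhibitor | Evaluation: % inhibition | Schedule: 1 h pretreatment, 16 h stimulation, 37 °C | Probe or stimulus: PMA with ionomycin | Compound dosing: One dose, 3 µM | Detection: Luciferase luminescence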
S1P1 ag-PAM: S1P1 (human) agonism or agonism potentiation. P21453. S1P1 CRE-bla cells, forskolin, beta-lactamase FRET, potentiator mode; S1P1 agonist co-added at EC20, 2 nM; 100% = saturating reference agonist, 0% = basal. activation, % at 9.5 µM. actives 0.57% (n = 56,000). AID 449;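 active = activation above a cutoff set at the mean activation of all tested compounds plus 3 SD, cut at about 54% in these data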;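 also: forskolin at 4 µM as EC80 and the EC20 agonist is SEW2871; 100% = SEW2871 at its EC100 plus forskolin at EC80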
Target sequence (P21453 whole entry, looked up): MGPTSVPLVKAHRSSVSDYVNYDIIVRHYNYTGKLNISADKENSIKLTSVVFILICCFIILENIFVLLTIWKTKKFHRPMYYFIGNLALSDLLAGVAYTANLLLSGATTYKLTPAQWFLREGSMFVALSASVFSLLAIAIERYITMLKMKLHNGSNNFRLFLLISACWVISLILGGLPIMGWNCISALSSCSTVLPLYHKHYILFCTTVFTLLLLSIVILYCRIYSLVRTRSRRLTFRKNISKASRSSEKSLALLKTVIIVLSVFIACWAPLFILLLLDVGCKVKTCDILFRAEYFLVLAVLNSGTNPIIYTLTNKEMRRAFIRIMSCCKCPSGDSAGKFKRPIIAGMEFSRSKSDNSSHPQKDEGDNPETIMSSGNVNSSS
SK-BR-3 tox 24h: SK-BR-3 proliferation inhibitors; SK-BR-3 viability, CellTiter-Glo ATP luminescence, 24 h; active compounds read low; viability, % at 10 µM; actives 0.47% (n = 41,000);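 active = viability at or below the median of all test compounds minus 3 SD, in both replicates if run twice, cut at about 45% in these data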;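 also: 100% = median untreated cell wells and 0% = median positive control drug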
* = called active by the depositor; ? = inconclusive; · = not tested or not shown.

SMILES | Jurkat tox 60K | HEK293 NFkB inh | S1P1 ag-PAM | SK-BR-3 tox 24h
Cc1oc2nc(SCC(=O)N3CCCCC3)nc(N)c2c1C | 5.2 | 9.1 | -35.7 | 92.8
O=C(CCN1C(=O)C2C3C=CC(C3)C2C1=O)NCCN1CCCc2ccccc21 (stereo not drawn) | 6.5 | 16.9 | 10.8 | 30.4*
CCOC(=O)C(C(C)=O)c1c(Br)c(O)c(O)c2c(C(=O)c3ccc(C)cc3)coc12 (stereo not drawn) | 60.9* | 47.2* | 47.9 | ?
Cc1cc(C(=O)CSc2nnnn2-c2ccc(O)cc2)c(C)n1Cc1ccc2c(c1)OCO2 | 0.6 | 13.6 | 61.3* | ·
Cc1cccc(-c2nc(CSCC(=O)N3CCN(Cc4ccc5c(c4)OCO5)CC3)c(C)o2)c1 | 6.4 | 13.1 | 57.9* | ·
COc1ccc(-c2nc(CS(=O)CC(=O)NCc3ccco3)c(C)o2)cc1 (stereo not drawn) | -1.0 | 3.4 | -0.8 | ·
COc1ccc(C(C#N)C2(C)OCCO2)cc1OC (stereo not drawn) | -5.0 | 2.5 | -10.0 | ·
COc1cc2[nH]c(=O)n(CCC(=O)N3CCN(c4cccc(C)c4C)CC3)c(=O)c2cc1OC | · | 18.4 | · | 4.9*
CCOc1ccc(-c2nc(CSCC(=O)NCc3ccco3)c(C)o2)cc1 | 0.9 | 83.1* | 8.9 | ·
CCCn1nc(C(=O)N2CC(=O)Nc3ccccc32)c2ccccc2c1=O | 73.5* | 6.1 | -4.9 | ·
Cc1nn(-c2ccccc2)c(Oc2ccc(F)cc2)c1/C=N/n1cnnc1 | 3.6 | 23.7 | -14.2 | ·
CC(C)(C)C(=O)NC1CCN(S(=O)(=O)c2cccc(C(F)(F)F)c2)CC1 | 8.3 | 13.1 | -5.8 | 23.1*
CCc1nc(N)c(C#N)c(-c2ccccc2OC)c1C | -2.7 | 9.9 | -13.5 | 117.3
C=CCn1c(=O)/c(=C/c2ccc(O)cc2)s/c1=C(/C#N)c1nnc2n1CCCCC2 | -2.5 | 16.1 | -9.9 | ·
COc1ccc(NS(=O)(=O)c2cc(OC)ccc2NC(=O)c2cc(C)oc2C)cc1 | 94.0* | 38.5 | -33.0 | ·
O=C(c1cc(-c2ccccc2O)on1)N1CCc2ccccc2C1 | -6.5 | 9.2 | -6.0 | ·
O=S(=O)(CCSc1nc2ccccc2o1)c1nc2ccccc2s1 | 63.9* | 19.5 | 55.1 | ?
O=C(Nc1cccc(C(F)(F)F)c1)C1CCCN1S(=O)(=O)c1cccc2cccnc12 (stereo not drawn) | 12.4 | 21.8 | 71.2* | ·
CCc1ccc2nc(NC(=O)c3cc(C)on3)sc2c1 | 82.3* | -4.4 | 40.8 | ·
Cc1cc(C)n(-c2nnc3n2N=C(c2c[nH]c4ccccc24)CS3)n1 | 57.1* | 5.5 | 2.4 | 87.3
COc1ccc(CCNCc2csc3nc4ccccc4n23)cc1OC | 46.0* | 19.0 | 46.5 | 94.2
N#CCCNc1ccc(OCCC#N)cc1 | 1.0 | 11.9 | -9.8 | 124.0
CN1CCN(S(=O)(=O)c2ccc(Sc3nnc(-c4cccs4)n3-c3ccccc3)nc2)CC1 | 6.3 | 9.2 | -7.2 | ·
COc1ccc(C)cc1Nc1cc(C)nc2nc(C)nn12 | 35.5* | -3.1 | -37.0 | ·
Cc1noc(C)c1S(=O)(=O)N(CC(=O)Nc1ccc2c(c1)OCO2)c1ccc(C(C)C)cc1 | 7.8 | 33.7 | 79.2* | ·
SMILES | Jurkat tox 60K | HEK293 NFkB inh | S1P1 ag-PAM | SK-BR-3 tox 24h
Cc1cc2oc3c(c(=O)c2cc1C)C(c1ccc(C(C)C)cc1)N(CCCN1CCOCC1)C3=O (stereo not drawn) | 6.5 | 4.3 | -5.0 | ·
Cc1cc(S(=O)(=O)N2CCN(c3ccc(F)cc3)CC2)c(C)s1 | 0.1 | 2.8 | 2.0 | ·
CC(C)OC(=O)c1cccnc1SCc1cc(=O)n2ccccc2n1 | 6.3 | 0.5 | -17.3 | ·
COc1ccc(CNc2cc(C)nc3ncnn23)c(OC)c1 | 79.8* | 26.8 | 60.4 | 39.6*
CCN1c2ccccc2NC2N=C(OC)C(c3ccccc3)C21 (stereo not drawn) | 2.4 | 0.4 | -10.4 | 36.3*
O=C(c1cc(-c2ccc(O)cc2)on1)N1CCc2ccccc2C1 | 44.8* | -5.2 | 92.7 | ·
COc1ccccc1N(CC(=O)Nc1cc(C)on1)S(=O)(=O)c1cccs1 | -7.0 | 21.2 | 20.9 | ·
CCN1c2ccccc2NC2C1C(C(C)=O)C(=O)N2c1ccc(Cl)cc1 (stereo not drawn) | 8.8 | 7.4 | -8.5 | 67.3
CC1CCN(c2nc(-c3ccco3)c3c(c2C#N)CC(C)(C)OC3)CC1 | 2.6 | 12.5 | -34.8 | ·
O=C(CSc1nc2ccccc2s1)Nc1ncccn1 | -0.1 | 10.3 | -22.2 | 88.8
CCCC(=O)Nc1nc2ccc(OCC)cc2s1 | -4.9 | -33.4 | -2.4 | ·
Cc1ccc(C2NC(=O)c3ccccc3N2)s1 (stereo not drawn) | 75.0* | -17.1 | 8.6 | ·
COc1ccc(-c2[nH]c(-c3cccc(OC)c3)nc2SCC(=O)NCc2ccco2)cc1 | -2.7 | 1.7 | -15.0 | ·
CC(=O)Nc1ccc(S(=O)(=O)n2nc(C)cc2C)cc1 | 0.9 | 16.3 | -8.2 | 126.8
Cc1cc2nc(-c3ccc(NC(=O)C(C)C)cc3)oc2cc1C | -3.6 | -68.5 | 108.3* | ·
O=C(CSc1nccn1-c1ccc(Cl)cc1)NCc1ccc2c(c1)OCO2 | -0.9 | 8.6 | 9.5 | ·
c1ccc(CNc2ncnc3ccccc23)cc1 | 69.2* | 21.7 | 105.7* | 127.6
COc1cccc2c1OC1(C)CC2NC(=O)N1c1cccc(C(=O)Nc2ccc3c(c2)OCCO3)c1 (stereo not drawn) | · | 5.0 | · | ·
CCOC(=O)N1CCN(c2c(F)cc3[nH]c(=S)[nH]c3c2Br)CC1 | 85.4* | 8.5 | 10.7 | 72.7
CCOc1ccc(N(CC(=O)Nc2ccccc2C)S(=O)(=O)c2c(C)noc2C)cc1 | 91.0* | 36.3 | 1.3 | ·
COc1ccc(Nc2cc(C)nc3ncnn23)c(OC)c1 | -8.6 | 17.4 | -20.4 | ·
CCc1ccc(NS(=O)(=O)c2cc(OC)ccc2OC)cc1 | 28.8* | 6.8 | · | 90.5
Cc1ccccc1N1C(=O)CC(Sc2nnc(-c3ccccc3)o2)C1=O (stereo not drawn) | · | · | -8.4 | 4.5*
CCCCCCOC(=O)C(C#N)c1nc2ccccc2nc1N1CCCCC1 (stereo not drawn) | -1.7 | 10.6 | 3.4 | 97.1
O=C(CSCc1ccccc1)N1CCN(Cc2ccc3c(c2)OCO3)CC1 | 1.6 | 1.0 | -0.3 | 103.5
SMILES | Jurkat tox 60K | HEK293 NFkB inh | S1P1 ag-PAM | SK-BR-3 tox 24h
COc1ccc(C(=O)c2ccc(OC)c(N)c2)cc1N | 62.3* | 19.5 | -3.0 | 92.0
CCn1c(=O)c(C(=O)Nc2nc3ccccc3[nH]2)c(O)c2ccccc21 | 29.4* | 20.6 | 55.2 | ·
CCOC(=O)N1CCN(C(=O)c2oc3ccc(S(=O)(=O)N4CCCCC4)cc3c2C)CC1 | -0.8 | 23.1 | 12.1 | ·
Cn1nnnc1SCC(=O)Nc1ccc(Oc2ccc(Cl)cc2)cc1 | 50.9* | 4.0 | · | 90.4
CCOc1ccccc1NC(=O)CN(c1ccc(OC)cc1)S(=O)(=O)c1c(C)noc1C | 93.3* | 36.4 | -1.2 | 99.7
C=CCn1c(NC(=O)c2ccccc2)c(C#N)c2nc3ccccc3nc21 | 6.6 | 5.2 | -62.1 | ·
O=C1CN(C(=O)c2ccccn2)c2ccccc2N1 | · | 1.0 | · | 94.9
